Results: ChEMBL document CHEMBL4346672, “Antimicrobial and KPC/AmpC inhibitory activity of functionalized benzosiloxaboroles” (Eur J Med Chem, 2019)
Activity calls are given as the source filed them. The calls are words filed in the database; no cut-off is given here.

Columns and labels:
Candida parapsilosis = assay: Antifungal activity against Candida parapsilosis ATCC 22019 assessed as diameter of zone inhibition incubated for 24 hrs by CLSI disc diffusion method; type: functional
How it was run: (§1)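 Yeast disc diffusion on Mueller-Hinton agar supplemented with 2% glucose and 0.5 mg/L methylene blue. Compounds in DMSO. Yeasts subcultured on Sabouraud dextrose agar before testing. Zones read after 35 °C, 24 h.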

Candida tropicalis = assay: Antifungal activity against Candida tropicalis IBA 171 assessed as diameter of zone inhibition incubated for 24 hrs by CLSI disc diffusion method; type: functional; how it was run: as §1
[1] = system: Staphylococcus epidermidis; assay: Antibacterial activity against Staphylococcus epidermidis ATCC 12228 assessed as diameter of zone inhibition measured after 18 hrs by CLSI disc diffusion method; type: functional
How it was run: (§2)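 Disc diffusion on Mueller-Hinton II agar. Compounds dissolved in DMSO. Strains stored at -80 °C and subcultured twice on tryptic soy agar before testing. Inhibition zones read after 35 °C, 18 h.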

Enterococcus faecalis = assay: Antibacterial activity against Enterococcus faecalis ATCC 29212 assessed as diameter of zone inhibition measured after 18 hrs by CLSI disc diffusion method; type: functional; how it was run: as §2
Serratia marcescens = settings: ATCC 13880
[2] = system: Meyerozyma guilliermondii; assay: Antifungal activity against Candida guilliermondii IBA 155 assessed as diameter of zone inhibition incubated for 24 hrs by CLSI disc diffusion method; type: functional; how it was run: as §1
Burkholderia cepacia = assay: Antibacterial activity against Burkholderia cepacia ATCC 25416 assessed as diameter of zone inhibition measured after 18 hrs by CLSI disc diffusion method; type: functional; how it was run: as §2
Staphylococcus aureus = assay: Antibacterial activity against Staphylococcus aureus ATCC 6538P assessed as diameter of zone inhibition measured after 18 hrs by CLSI disc diffusion method; type: functional; how it was run: as §2
Acinetobacter baumannii [3] = assay: Antibacterial activity against Acinetobacter baumannii ATCC 19606 assessed as diameter of zone inhibition measured after 18 hrs by CLSI disc diffusion method; type: functional; how it was run: as §2
Klebsiella pneumoniae [4] = settings: ATCC 13883
Saccharomyces cerevisiae = assay: Antifungal activity against Saccharomyces cerevisiae ATCC 9763 diameter of zone inhibition incubated for 24 hrs by CLSI disc diffusion method; type: functional
How it was run: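 Disc-diffusion run on Mueller-Hinton II agar with 2% glucose and 0.5 mg/L methylene blue, using compounds in DMSO. Yeast was precultured on Sabouraud dextrose agar (24–48 h, 30 °C). Zones read after 24 h at 35 °C.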

Enterococcus faecium = assay: Antibacterial activity against Enterococcus faecium ATCC 6057 assessed as diameter of zone inhibition measured after 18 hrs by CLSI disc diffusion method; type: functional; how it was run: as §2
Pseudomonas aeruginosa [5] = assay: Antibacterial activity against Pseudomonas aeruginosa ATCC 27853 assessed as diameter of zone inhibition measured after 18 hrs by CLSI disc diffusion method; type: functional, organism-based; how it was run: as §2
[6] = system: Bordetella bronchiseptica; assay: Antibacterial activity against Bordetella bronchiseptica ATCC 4617 assessed as diameter of zone inhibition measured after 18 hrs by CLSI disc diffusion method; type: functional; how it was run: as §2
Proteus mirabilis = assay: Antibacterial activity against Proteus mirabilis ATCC 12453 assessed as diameter of zone inhibition measured after 18 hrs by CLSI disc diffusion method; type: functional; how it was run: as §2
Bacillus subtilis = assay: Antibacterial activity against Bacillus subtilis ATCC 6633 assessed as diameter of zone inhibition measured after 18 hrs by CLSI disc diffusion method; type: functional; how it was run: as §2
[7] = Dissociation constant, pKa1 of compound in 0.1 M NaOH by potentiometric analysis; type: physicochemical
Pichia kudriavzevii = assay: Antifungal activity against Candida krusei ATCC 6258 assessed as diameter of zone inhibition incubated for 24 hrs by CLSI disc diffusion method; type: functional; how it was run: as §1
Enterobacter cloacae = assay: Antibacterial activity against Enterobacter cloacae DSM 6234 assessed as diameter of zone inhibition measured after 18 hrs by CLSI disc diffusion method; type: functional; how it was run: as §2
Candida albicans = assay: Antifungal activity against Candida albicans ATCC 90028 assessed as diameter of zone inhibition incubated for 24 hrs by CLSI disc diffusion method; type: functional; how it was run: as §1
Escherichia coli [8] = assay: Antibacterial activity against Escherichia coli ATCC 25922 assessed as diameter of zone inhibition measured after 18 hrs by CLSI disc diffusion method; type: functional; how it was run: as §2
[9] = system: Stenotrophomonas maltophilia; assay: Antibacterial activity against Stenotrophomonas maltophilia ATCC 13637 assessed as diameter of zone inhibition measured after 18 hrs by CLSI disc diffusion method; type: functional; how it was run: as §2
Acinetobacter baumannii [10] = assay: Inhibition of beta lactamase OXA-24 in Acinetobacter baumannii 181 assessed as potentiation of ceftazidime-induced antibacterial activity by measuring ceftazidime MIC at 16 mg/L incubated for 18 hrs by broth dilution method (reference value: >[…] mg/L)
[11] = system: Klebsiella pneumoniae ATCC BAA-1705; assay: Inhibition of beta lactamase KPC in Klebsiella pneumoniae ATCC BAA 1705 assessed as potentiation of meropenem-induced antibacterial activity by measuring diameter of zone inhibition at 0.3 mg incubated for 18 hrs in presence of 10 ug meropenem by CLSI disc diffusion method (Rvb=[…] mm)
Escherichia coli [12] = assay: Inhibition of beta lactamase CMY-2 in Escherichia coli 77 assessed as potentiation of ceftazidime-induced antibacterial activity by measuring ceftazidime MIC at 16 mg/L incubated for 18 hrs by broth dilution method (reference value: […] mg/L)
Pseudomonas aeruginosa [13] = assay: Inhibition of beta lactamase AmpC in Pseudomonas aeruginosa MUW 700 assessed as potentiation of ceftazidime-induced antibacterial activity by measuring diameter of zone inhibition at 0.3 mg incubated for 18 hrs in presence of 30 ug ceftazidime by CLSI disc diffusion method (Rvb=11 mm)
How it was run: (§3)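 AmpC combination disc test on Mueller-Hinton agar, following EUCAST guidance and Yagi et al. Inhibition zones were compared between a CAZ-30 disc and a ceftazidime disc plus agent or PBA, each at 0.3 mg per disc. Plates were incubated at 35 °C for 18 h. A zone difference of at least 5 mm was counted as inhibition.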

Pseudomonas aeruginosa [14] = assay: Inhibition of beta lactamase OXA-15 in Pseudomonas aeruginosa 852 assessed as potentiation of ceftazidime-induced antibacterial activity by measuring ceftazidime MIC at 16 mg/L incubated for 18 hrs by broth dilution method (reference value: >[…] mg/L)
[15] = molecular target: Class A carbapenemase KPC-2 (Escherichia coli) (UniProt A8DS27); assay: Inhibition of beta lactamase KPC-2 in Escherichia coli 76 assessed as potentiation of meropenem-induced antibacterial activity by measuring meropenem MIC at 16 mg/L incubated for 18 hrs by broth dilution method (reference value: >[…] mg/L)
Klebsiella pneumoniae [16] = assay: Inhibition of beta lactamase SHV-12 in Klebsiella pneumoniae ATCC 700603 assessed as potentiation of ceftazidime-induced antibacterial activity by measuring ceftazidime MIC at 16 mg/L incubated for 18 hrs by broth dilution method (reference value: […] mg/L)
Acinetobacter baumannii [17] = assay: Inhibition of beta lactamase OXA-24 in Acinetobacter baumannii 181 assessed as potentiation of meropenem-induced antibacterial activity by measuring meropenem MIC at 16 mg/L incubated for 18 hrs by broth dilution method (reference value: […] mg/L)
Escherichia coli [18] = assay: Inhibition of beta lactamase KPC-3 in Escherichia coli 82 TR assessed as potentiation of ceftazidime-induced antibacterial activity by measuring ceftazidime MIC at 16 mg/L incubated for 18 hrs by broth dilution method (reference value: […] mg/L)
Klebsiella pneumoniae [19] = assay: Inhibition of beta lactamase KPC-3 in Klebsiella pneumoniae 83 assessed as potentiation of meropenem-induced antibacterial activity by measuring meropenem MIC at 16 mg/L incubated for 18 hrs by broth dilution method (reference value: […] mg/L)
[20] = system: Klebsiella pneumoniae ATCC BAA-1705; assay: Inhibition of beta lactamase KPC-2 in Klebsiella pneumoniae ATCC BAA 1705 assessed as potentiation of ceftazidime-induced antibacterial activity by measuring ceftazidime MIC at 16 mg/L incubated for 18 hrs by broth dilution method
Pseudomonas aeruginosa [21] = assay: Inhibition of beta lactamase AmpC in Pseudomonas aeruginosa 700 assessed as potentiation of ceftazidime-induced antibacterial activity by measuring ceftazidime MIC at 16 mg/L incubated for 18 hrs by broth dilution method (reference value: >[…] mg/L)
Klebsiella pneumoniae [22] = assay: Inhibition of beta lactamase KPC-2 in Klebsiella pneumoniae 75 assessed as potentiation of ceftazidime-induced antibacterial activity by measuring ceftazidime MIC at 16 mg/L incubated for 18 hrs by broth dilution method (reference value: […] mg/L)
[23] = system: Klebsiella pneumoniae 700603; assay: (§4) Inhibition of extended-spectrum beta lactamase in Klebsiella pneumoniae ATCC 700603 assessed as potentiation of cefotaxime-induced antibacterial activity by measuring diameter of zone inhibition at 0.3 mg incubated for 18 hrs in presence of 10 ug cefotaxime by CLSI disc diffusion method (Rvb=19 mm)
How it was run: (§5)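 EUCAST ESBL combination disc test on Mueller-Hinton agar. Zones were compared between a ceftazidime or cefotaxime disc alone and the same disc plus agent at 0.3 mg per disc. Clavulanic acid discs at 0.01 mg per disc served as reference. Plates were incubated at 35 °C for 18 h. A difference of at least 5 mm was counted as inhibition.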

Klebsiella pneumoniae [24] = assay: Inhibition of beta lactamase KPC-3 in Klebsiella pneumoniae 81 assessed as potentiation of ceftazidime-induced antibacterial activity by measuring ceftazidime MIC at 16 mg/L incubated for 18 hrs by broth dilution method (reference value: >[…] mg/L)
Klebsiella pneumoniae [25] = assay: Inhibition of beta lactamase KPC-2 in Klebsiella pneumoniae 75 assessed as potentiation of meropenem-induced antibacterial activity by measuring meropenem MIC at 16 mg/L incubated for 18 hrs by broth dilution method (reference value: […] mg/L)
Escherichia coli [26] = assay: Inhibition of beta lactamase CMY-2 in Escherichia coli 77 assessed as potentiation of ceftazidime-induced antibacterial activity by measuring diameter of zone inhibition at 0.3 mg incubated for 18 hrs in presence of 30 ug ceftazidime by CLSI disc diffusion method (Rvb=13 mm); how it was run: as §3
Pseudomonas aeruginosa [27] = assay: Inhibition of beta lactamase VIM in Pseudomonas aeruginosa 698 assessed as potentiation of ceftazidime-induced antibacterial activity by measuring ceftazidime MIC at 16 mg/L incubated for 18 hrs by broth dilution method (reference value: […] mg/L)
[28] = system: Klebsiella pneumoniae ATCC BAA-1705; assay: Inhibition of beta lactamase KPC-2 in Klebsiella pneumoniae ATCC BAA 1705 assessed as potentiation of meropenem-induced antibacterial activity by measuring meropenem MIC at 16 mg/L incubated for 18 hrs by broth dilution method (reference value: […] mg/L)
[29] = system: Klebsiella pneumoniae 700603; assay: as §4, with “ceftazidime-induced” for “cefotaxime-induced”, “ceftazidime” for “cefotaxime”, “(Rvb=13” for “(Rvb=19”; how it was run: as §5
Escherichia coli [30] = assay: Inhibition of beta lactamase KPC-3 in Escherichia coli 82 TR assessed as potentiation of meropenem-induced antibacterial activity by measuring meropenem MIC at 16 mg/L incubated for 18 hrs by broth dilution method (reference value: 2 mg/L)
[31] = molecular target: Class A carbapenemase KPC-2 (Escherichia coli) (UniProt A8DS27); assay: Inhibition of beta lactamase KPC-2 in Escherichia coli 76 assessed as potentiation of ceftazidime-induced antibacterial activity by measuring ceftazidime MIC at 16 mg/L incubated for 18 hrs by broth dilution method (reference value: >[…] mg/L)
Klebsiella pneumoniae [32] = assay: Inhibition of beta lactamase CMY-2 in Klebsiella pneumoniae 78 assessed as potentiation of ceftazidime-induced antibacterial activity by measuring ceftazidime MIC at 16 mg/L incubated for 18 hrs by broth dilution method (reference value: >[…] mg/L)
Klebsiella pneumoniae [33] = assay: Inhibition of beta lactamase KPC-3 in Klebsiella pneumoniae 81 assessed as potentiation of meropenem-induced antibacterial activity by measuring meropenem MIC at 16 mg/L incubated for 18 hrs by broth dilution method (reference value: […] mg/L)
Klebsiella pneumoniae [34] = assay: Inhibition of beta lactamase KPC-3 in Klebsiella pneumoniae 83 assessed as potentiation of ceftazidime-induced antibacterial activity by measuring ceftazidime MIC at 16 mg/L incubated for 18 hrs by broth dilution method (reference value: >[…] mg/L)

Structure (SMILES): C[Si]1(C)OB(O)c2cccc(Cl)c21
- diameter of the inhibition zone (DIZ) (Candida parapsilosis): 12 mm
- diameter of the inhibition zone (DIZ) (Candida tropicalis): 12 mm
- diameter of the inhibition zone (DIZ) [1]: 33 mm
- diameter of the inhibition zone (DIZ) (Enterococcus faecalis): 15 mm
- DIZ (Serratia marcescens): inactive
- diameter of the inhibition zone (DIZ) [2]: 25 mm
- diameter of the inhibition zone (DIZ) (Burkholderia cepacia): inactive
- diameter of the inhibition zone (DIZ) (Staphylococcus aureus): 34 mm
- diameter of the inhibition zone (DIZ) (Acinetobacter baumannii [3]): inactive
- DIZ (Klebsiella pneumoniae [4]): inactive
- diameter of the inhibition zone (DIZ) (Saccharomyces cerevisiae): 30 mm
- diameter of the inhibition zone (DIZ) (Enterococcus faecium): 20 mm
- diameter of the inhibition zone (DIZ) (Pseudomonas aeruginosa [5]): inactive
- diameter of the inhibition zone (DIZ) [6]: inactive
- diameter of the inhibition zone (DIZ) (Proteus mirabilis): 19 mm
- diameter of the inhibition zone (DIZ) (Bacillus subtilis): 32 mm
- pKa [7]: 6.5
- diameter of the inhibition zone (DIZ) (Pichia kudriavzevii): 17 mm
- diameter of the inhibition zone (DIZ) (Enterobacter cloacae): inactive
- diameter of the inhibition zone (DIZ) (Candida albicans): 17 mm
- diameter of the inhibition zone (DIZ) (Escherichia coli [8]): inactive
- diameter of the inhibition zone (DIZ) [9]: 13 mm

Structure (SMILES): OB(O)c1ccccc1
- MIC (Acinetobacter baumannii [10]): > 64 µg/mL
- inhibition zone (IZ) [11]: 22 mm
- MIC (Escherichia coli [12]): 8 µg/mL
- inhibition zone (IZ) (Pseudomonas aeruginosa [13]): 22 mm
- MIC (Pseudomonas aeruginosa [14]): > 64 µg/mL
- MIC [15]: 32 µg/mL
- MIC (Klebsiella pneumoniae [16]): 64 µg/mL
- MIC (Acinetobacter baumannii [17]): > 64 µg/mL
- MIC (Escherichia coli [18]): 8 µg/mL
- MIC (Klebsiella pneumoniae [19]): 8 µg/mL
- MIC [20]: 32 µg/mL
- MIC (Pseudomonas aeruginosa [21]): 8 µg/mL
- MIC (Klebsiella pneumoniae [22]): 16 µg/mL
- inhibition zone (IZ) [23]: 19 mm
- MIC (Klebsiella pneumoniae [24]): 16 µg/mL
- MIC (Klebsiella pneumoniae [25]): 16 µg/mL
- inhibition zone (IZ) (Escherichia coli [26]): 24 mm
- MIC (Pseudomonas aeruginosa [27]): 64 µg/mL
- MIC [28]: 16 µg/mL
- inhibition zone (IZ) [29]: 14 mm
- MIC (Escherichia coli [30]): 0.25 µg/mL
- MIC [31]: > 64 µg/mL
- MIC (Klebsiella pneumoniae [32]): 32 µg/mL
- MIC (Klebsiella pneumoniae [33]): 2 µg/mL
- MIC (Klebsiella pneumoniae [34]): 16 µg/mL
